Assay results taken from ChEMBL document CHEMBL1141588, “Pyrrolo[2,3-a]carbazoles as potential cyclin dependent kinase 1 (CDK1) Inhibitors. Synthesis, biological evaluation, and binding mode through docking simulations” (J Med Chem, 2008).
pIC50: −log10 of the molar value. Values belong to the compound of their own block, whether it stands above or below them. Activity calls are given as the source filed them. No cut-off for these calls is given here.

Assays:
[1] = target: Cyclin-dependent kinase 1/cyclin B1 (Homo sapiens, UniProt P06493); experiment: Inhibition of CDK1/cyclin B by MESACUP assay; format: protein-complex assay
[2] = Inhibition of IGFR upto 50 uM
[3] = target: T1, Cyclin-dependent kinase 1/cyclin B1 (Homo sapiens) (UniProt P06493+P14635); experiment: Inhibition of CDK1/cyclin B at 100 uM; format: protein-complex assay
How it was run: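 CDK1/cyclin B complex activity measured in vitro with the MESACUP cdc2 kinase assay kit. Compounds were tested at 100 µM. Activity was expressed as % CDK1 activity relative to untreated control samples, as mean ± SEM, with statistical comparison against control (P < 0.05, P < 0.001).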

[4] = Inhibition of CDK1/cyclin E at 50 uM
[5] = target: Angiopoietin-1 receptor (Homo sapiens) (UniProt Q02763); experiment: Inhibition of Tie2 upto 50 uM
[6] = Inhibition of CDK1/cyclin A at 50 uM
[7] = target: T1, Cyclin-dependent kinase 1/cyclin B1 (Homo sapiens); experiment: Inhibition of CDK1/cyclin B at 30 uM; format: protein-complex assay
[8] = Inhibition of FGFR upto 50 uM
[9] = target: Vascular endothelial growth factor receptor 3 (Homo sapiens) (UniProt P35916); experiment: Inhibition of Flt4 upto 50 uM
[10] = target: Epidermal growth factor receptor (Homo sapiens) (UniProt P00533); experiment: Inhibition of EGFR upto 50 uM
[11] = target: Vascular endothelial growth factor receptor 2 (Homo sapiens) (UniProt P35968); experiment: Inhibition of KDR upto 50 uM

Cyclin-dependent kinase 1/cyclin B1, sequence (P06493 whole entry): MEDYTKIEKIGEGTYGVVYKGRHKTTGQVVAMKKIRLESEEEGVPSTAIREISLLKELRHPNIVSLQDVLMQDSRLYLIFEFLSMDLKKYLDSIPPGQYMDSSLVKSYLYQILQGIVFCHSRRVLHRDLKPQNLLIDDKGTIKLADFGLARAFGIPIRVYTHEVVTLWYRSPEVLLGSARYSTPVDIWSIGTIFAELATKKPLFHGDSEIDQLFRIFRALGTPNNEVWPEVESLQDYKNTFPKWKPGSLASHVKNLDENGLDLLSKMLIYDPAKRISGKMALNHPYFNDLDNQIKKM
Cyclin-dependent kinase 1/cyclin B1, sequence (P14635 whole entry, further chain): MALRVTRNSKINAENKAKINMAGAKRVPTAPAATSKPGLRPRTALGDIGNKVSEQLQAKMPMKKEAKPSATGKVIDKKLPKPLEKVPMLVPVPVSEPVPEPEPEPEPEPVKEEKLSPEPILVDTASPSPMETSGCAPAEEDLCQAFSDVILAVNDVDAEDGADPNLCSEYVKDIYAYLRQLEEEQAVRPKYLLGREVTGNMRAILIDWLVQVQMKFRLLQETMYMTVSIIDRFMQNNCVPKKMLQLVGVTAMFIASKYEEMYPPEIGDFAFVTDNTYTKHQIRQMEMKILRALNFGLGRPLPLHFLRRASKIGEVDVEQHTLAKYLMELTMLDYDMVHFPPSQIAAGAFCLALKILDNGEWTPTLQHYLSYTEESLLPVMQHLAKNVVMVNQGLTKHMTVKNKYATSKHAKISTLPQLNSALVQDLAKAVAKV
T1 sequence (P06493 whole entry, looked up): as the sequence (P06493 whole entry) above
T1 sequence (P14635 whole entry, looked up): as the sequence (P14635 whole entry, further chain) above
Vascular endothelial growth factor receptor 3 (Homo sapiens), sequence (P35916 whole entry): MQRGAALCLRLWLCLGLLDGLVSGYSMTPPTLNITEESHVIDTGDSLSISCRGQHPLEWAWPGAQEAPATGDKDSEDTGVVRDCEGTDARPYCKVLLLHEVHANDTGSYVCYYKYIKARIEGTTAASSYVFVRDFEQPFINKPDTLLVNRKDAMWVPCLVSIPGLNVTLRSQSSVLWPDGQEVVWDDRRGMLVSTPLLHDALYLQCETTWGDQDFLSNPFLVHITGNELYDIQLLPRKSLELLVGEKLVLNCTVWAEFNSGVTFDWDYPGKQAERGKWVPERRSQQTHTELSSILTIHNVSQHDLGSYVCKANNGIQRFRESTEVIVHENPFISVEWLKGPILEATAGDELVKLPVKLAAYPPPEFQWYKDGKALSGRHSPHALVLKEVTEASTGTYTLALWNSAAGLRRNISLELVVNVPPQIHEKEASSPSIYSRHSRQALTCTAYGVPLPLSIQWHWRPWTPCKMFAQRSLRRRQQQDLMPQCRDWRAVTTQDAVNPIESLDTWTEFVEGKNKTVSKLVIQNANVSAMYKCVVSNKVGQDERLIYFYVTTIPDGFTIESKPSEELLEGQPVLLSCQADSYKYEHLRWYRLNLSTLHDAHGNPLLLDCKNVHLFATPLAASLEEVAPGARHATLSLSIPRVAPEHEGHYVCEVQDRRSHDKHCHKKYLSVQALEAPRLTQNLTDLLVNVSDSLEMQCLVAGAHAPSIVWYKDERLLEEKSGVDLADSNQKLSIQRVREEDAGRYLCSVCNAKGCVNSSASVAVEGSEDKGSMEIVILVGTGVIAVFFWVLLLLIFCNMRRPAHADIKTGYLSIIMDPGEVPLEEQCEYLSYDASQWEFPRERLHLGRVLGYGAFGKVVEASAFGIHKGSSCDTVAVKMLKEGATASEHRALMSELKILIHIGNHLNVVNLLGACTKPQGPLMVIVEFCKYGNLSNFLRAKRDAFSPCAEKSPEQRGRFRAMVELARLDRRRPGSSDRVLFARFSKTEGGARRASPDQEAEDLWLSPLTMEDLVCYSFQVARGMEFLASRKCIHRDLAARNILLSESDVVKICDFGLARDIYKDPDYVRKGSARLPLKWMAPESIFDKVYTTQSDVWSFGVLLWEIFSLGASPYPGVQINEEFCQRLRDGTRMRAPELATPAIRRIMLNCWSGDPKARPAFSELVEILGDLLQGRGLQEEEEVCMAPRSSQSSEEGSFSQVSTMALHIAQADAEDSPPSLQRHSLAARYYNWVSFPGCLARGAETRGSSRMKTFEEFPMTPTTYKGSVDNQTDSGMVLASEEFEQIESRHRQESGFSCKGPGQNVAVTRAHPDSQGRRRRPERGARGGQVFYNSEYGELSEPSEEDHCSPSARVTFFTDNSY
Angiopoietin-1 receptor (Homo sapiens), sequence (Q02763 whole entry): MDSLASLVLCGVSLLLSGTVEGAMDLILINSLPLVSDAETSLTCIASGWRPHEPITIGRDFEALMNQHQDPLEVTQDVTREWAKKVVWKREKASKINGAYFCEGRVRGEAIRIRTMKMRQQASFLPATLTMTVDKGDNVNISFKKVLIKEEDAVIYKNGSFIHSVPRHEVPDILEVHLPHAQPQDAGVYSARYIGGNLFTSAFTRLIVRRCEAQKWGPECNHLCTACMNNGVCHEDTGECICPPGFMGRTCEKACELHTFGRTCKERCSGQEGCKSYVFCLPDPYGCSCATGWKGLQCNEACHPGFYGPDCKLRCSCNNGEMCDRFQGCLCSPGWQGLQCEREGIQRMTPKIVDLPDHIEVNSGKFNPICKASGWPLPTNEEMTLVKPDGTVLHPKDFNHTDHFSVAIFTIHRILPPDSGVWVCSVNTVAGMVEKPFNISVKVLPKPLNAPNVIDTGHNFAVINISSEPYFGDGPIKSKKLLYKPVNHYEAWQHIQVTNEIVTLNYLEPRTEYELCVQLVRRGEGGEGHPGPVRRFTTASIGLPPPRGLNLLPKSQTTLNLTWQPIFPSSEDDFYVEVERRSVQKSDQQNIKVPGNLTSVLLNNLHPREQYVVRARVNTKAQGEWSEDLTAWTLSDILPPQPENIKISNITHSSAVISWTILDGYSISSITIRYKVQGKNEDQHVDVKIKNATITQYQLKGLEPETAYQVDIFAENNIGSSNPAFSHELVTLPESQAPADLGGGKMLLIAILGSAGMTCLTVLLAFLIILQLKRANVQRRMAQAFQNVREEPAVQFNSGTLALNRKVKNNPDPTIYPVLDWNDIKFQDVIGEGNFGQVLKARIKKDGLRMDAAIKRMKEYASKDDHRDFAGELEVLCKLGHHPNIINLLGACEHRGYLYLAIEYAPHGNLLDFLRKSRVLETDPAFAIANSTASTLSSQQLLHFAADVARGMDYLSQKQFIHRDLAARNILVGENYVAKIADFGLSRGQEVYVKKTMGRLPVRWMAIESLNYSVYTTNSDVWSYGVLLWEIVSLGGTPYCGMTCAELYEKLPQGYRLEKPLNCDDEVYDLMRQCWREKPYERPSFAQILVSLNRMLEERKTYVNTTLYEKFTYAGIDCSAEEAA
Epidermal growth factor receptor (Homo sapiens), sequence (P00533 whole entry): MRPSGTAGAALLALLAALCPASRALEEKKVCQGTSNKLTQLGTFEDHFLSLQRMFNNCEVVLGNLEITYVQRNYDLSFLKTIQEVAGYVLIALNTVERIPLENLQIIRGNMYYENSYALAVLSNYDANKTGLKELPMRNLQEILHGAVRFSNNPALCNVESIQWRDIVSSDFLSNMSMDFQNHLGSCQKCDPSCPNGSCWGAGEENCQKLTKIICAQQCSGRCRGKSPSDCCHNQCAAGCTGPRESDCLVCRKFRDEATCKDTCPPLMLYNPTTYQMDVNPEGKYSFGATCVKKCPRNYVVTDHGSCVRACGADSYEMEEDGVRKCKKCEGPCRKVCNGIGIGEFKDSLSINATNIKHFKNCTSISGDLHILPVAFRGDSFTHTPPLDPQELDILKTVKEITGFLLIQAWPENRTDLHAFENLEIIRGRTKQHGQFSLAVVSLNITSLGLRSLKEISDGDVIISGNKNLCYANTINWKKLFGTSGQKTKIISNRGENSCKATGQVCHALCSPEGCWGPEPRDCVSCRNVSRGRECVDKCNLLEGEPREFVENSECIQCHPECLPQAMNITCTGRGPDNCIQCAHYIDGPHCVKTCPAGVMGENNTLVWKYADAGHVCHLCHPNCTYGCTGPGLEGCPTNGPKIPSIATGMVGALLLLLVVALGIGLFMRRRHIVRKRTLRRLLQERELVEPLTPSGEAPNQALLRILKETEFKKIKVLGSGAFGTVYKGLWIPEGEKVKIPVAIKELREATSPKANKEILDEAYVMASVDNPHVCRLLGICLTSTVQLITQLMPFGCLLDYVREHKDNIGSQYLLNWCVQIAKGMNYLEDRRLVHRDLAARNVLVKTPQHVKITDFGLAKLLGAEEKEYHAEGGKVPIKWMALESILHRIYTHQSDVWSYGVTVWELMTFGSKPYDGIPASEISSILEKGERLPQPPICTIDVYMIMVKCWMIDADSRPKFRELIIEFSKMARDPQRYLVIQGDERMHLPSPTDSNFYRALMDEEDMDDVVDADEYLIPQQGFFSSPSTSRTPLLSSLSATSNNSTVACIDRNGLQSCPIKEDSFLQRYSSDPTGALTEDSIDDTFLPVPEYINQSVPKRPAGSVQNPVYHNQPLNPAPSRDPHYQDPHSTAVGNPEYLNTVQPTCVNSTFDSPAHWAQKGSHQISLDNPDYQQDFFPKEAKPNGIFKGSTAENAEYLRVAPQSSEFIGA

SMILES: CCOC(=O)c1cc2ccc3c([nH]c4cccc(Cl)c43)c2[nH]1
pIC50 [1]: < 4.00

SMILES: CCOC(=O)c1cc2ccc3c4cc(OC)ccc4[nH]c3c2[nH]1
pIC50 [1]: < 4.00

SMILES: CCOC(=O)c1cc2ccc3c4ccccc4[nH]c3c2[nH]1
pIC50 [1]: < 4.00

Second part, the compound after the results:

pIC50 [1]: < 4.00
SMILES: CCOC(=O)c1cc2ccc3c4ccc(Cl)cc4[nH]c3c2[nH]1

pIC50 [1]: < 4.00
SMILES: CCOC(=O)c1cc2ccc3c4cc(Cl)ccc4[nH]c3c2[nH]1

Activity [2]: inactive
inhibition [3]: 90%
Activity [4]: inactive
Activity [5]: inactive
Activity [6]: inactive
inhibition [7]: 50%
Activity [8]: inactive
Activity [9]: inactive
pIC50 [1]: 4.82
Activity [10]: inactive
Activity [11]: inactive
SMILES: CCOC(=O)c1cc2ccc3c4cccc(Cl)c4[nH]c3c2[nH]1

pIC50 [1]: < 4.00
SMILES: CCOC(=O)c1cc2ccc3c4cc(C)ccc4[nH]c3c2[nH]1
